# Assay outcomes as filed in PubChem BioAssay.
# The list is not random: actives were taken first. Their share in the collection is about 3.5%.
# FLuc stim CS – firefly luciferase counter-screen for stimulation assays; P08659; ATPlite luciferase biochemical, luminescence, 10 min; 0 = ATP-free wells, 1 = DMSO control; activation factor at 10 µM; 200,000 tested, under 10 active;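 active = luciferase activation factor, scaled between plate controls, of at least 2 with compound at 10 µM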
# Target sequence (P08659 whole entry, looked up): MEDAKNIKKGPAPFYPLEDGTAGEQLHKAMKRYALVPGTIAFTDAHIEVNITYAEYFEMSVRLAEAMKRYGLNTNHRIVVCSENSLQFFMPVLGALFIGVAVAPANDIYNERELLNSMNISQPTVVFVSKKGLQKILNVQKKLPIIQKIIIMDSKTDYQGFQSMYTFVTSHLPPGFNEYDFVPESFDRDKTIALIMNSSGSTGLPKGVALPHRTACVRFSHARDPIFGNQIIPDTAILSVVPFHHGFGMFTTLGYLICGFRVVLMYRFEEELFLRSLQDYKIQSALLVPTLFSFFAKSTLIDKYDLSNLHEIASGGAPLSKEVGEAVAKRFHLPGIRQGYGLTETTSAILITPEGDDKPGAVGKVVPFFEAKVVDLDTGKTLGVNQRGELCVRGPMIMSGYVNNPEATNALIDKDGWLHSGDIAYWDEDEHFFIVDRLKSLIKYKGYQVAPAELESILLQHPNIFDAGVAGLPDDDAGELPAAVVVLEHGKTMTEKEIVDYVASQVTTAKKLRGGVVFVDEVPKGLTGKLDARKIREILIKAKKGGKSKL
#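 Material: Luciferase/luciferin reagent mix | Doses: Test compounds dosed from 2 mM stocks in 100% DMSO | Timing: 10 min incubation after luciferase reagent addition, room temperature | Measured by: Luminescence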
# FLuc inh counter – inhibits firefly luciferase, flagging false hits in luciferase inhibition screens; inhibition, % at 10 µM; P08659; 200,000 tested, 1.5% active; ATPLite firefly luciferase biochemical luminescence, 10 min;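 active = inhibition above about 50% when tested at 10 µM, limit read from the data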
# NF-kB neuron act – raises NF-kB expression in human neuronal cells. NF-kB reporter expression; hits give high values. 190,000 tested, 1.6% active. fold change at 12.5 µM; in the data active = fold change above about 3.3
# Pf gamet viab – inhibitors of late stage P. falciparum gametocyte viability; P. falciparum stage V gametocytes, ATP luminescence, 24 h; inhibition, % at 10.9 µM; 150,000 tested, 0.065% active; AID 743093;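 active = inhibition above the mean plus 3 SD of compounds within the control limits, set per campaign, cut at about 38% in these data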;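 also: 0% = DMSO wells and 100% = medium only without gametocytes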
# APP 5'UTR act – activates APP 5'UTR luciferase reporter. SH-SY5Y APP 5'UTR luciferase reporter, luminescence; zero percent = DMSO vehicle wells. activation, % at 2 µM. 190,000 tested, 1% active. AID 1276;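 active = activation above a set limit, based on mean plus 3 SD of controls, cut at about 140% in these data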
# STAT1 act – STAT1 signaling activation. NIH 3T3 STAT1-luciferase reporter, IFN-gamma, luminescence; 100% = IFN-gamma alone, no compound. activation (% of control), % at 5.5 µM. 200,000 tested, 2.6% active. AID 932;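 active = activation above the screen-wide mean activation plus 3 SD, cut at about 130% in these data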;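 also: raw ratio to IFN-gamma control signal so 100% means no change and 0% no light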
# * hit, by the source's call; . = no result shown.
SMILES,FLuc stim CS,FLuc inh counter,NF-kB neuron act,Pf gamet viab,APP 5'UTR act,STAT1 act
COCCn1c(C)cc(C(=O)CSc2nnc3ccccn23)c1C,0.7,29,0.67,.,.,72
c1ccc(-c2nnc(-c3ccccc3)o2)cc1,0.6,41,4.6*,-5,163*,139*
C/C(=N/NC(=O)c1ccc(C(C)(C)C)cc1)c1ccccn1,.,.,.,-2,.,.
Cc1csc2ncc(C(=O)Nc3ccccc3F)c(=O)n12,1,1,.,.,.,.
COc1cccc(NC(=O)c2ccncc2)c1,1,-1,1.3,35,8,104
NC(=O)CC(NC(=O)c1ccc(Br)cc1)c1ccc(NC2CCCCCCC2)c([N+](=O)[O-])c1 (stereo unspecified),.,.,.,27,.,.
COC(=O)c1ccnc(SCC(=O)c2ccccc2)c1,0.8,22,2,-30,119,132*
CC(=O)c1nn(-c2cccc(Br)c2)cc1C(=O)c1ccc(Br)cc1,1.1,-6,1.1,21,-3,101
COc1ccc(C(=O)c2cc([N+](=O)[O-])ccc2N2CCOCC2)cc1,1.1,-6,3.4*,15,-93,118
CC(C)c1ccc(NC(=O)c2csnn2)cc1,0.3,68*,7.6*,.,87,146*
CCN(CC)c1c([N+](=O)[O-])c(=O)n(C)c2ccccc12,1.1,-7,1.1,13,7,95
CCn1ccc(C(=O)Oc2ccc(Cl)cc2)n1,0.5,54*,1.2,-25,0,101
COc1ccc(NC(=O)c2cccs2)cc1,0.6,40,3,.,66,140*
Cn1nc(C(F)(F)F)c(C(=O)Nc2cccc(Cl)c2)c1Cl,1,-3,1.1,.,.,102
CN(C)S(=O)(=O)Oc1cccc(C(=O)Nc2ccc(Cl)cc2)c1,0.8,16,5.3*,-31,141*,109
Cc1ccc2c(Cl)c(C(=O)NCC3CCCO3)sc2c1 (stereo unspecified),0.7,33,3.9*,.,122,132*
Fc1ccc(/C=N/Nc2ccccn2)cc1,0.7,30,2,.,49,117
CCc1nnc(/N=C/c2c(O)n(-c3ccc(Cl)cn3)c(=O)c3ccccc23)s1,0.3,66*,1.2,2,-15,104
Cc1nc(Nc2nc(=O)c3ccccc3n2C)nc2c(C)cccc12,.,.,.,.,16,99
O=C(/C=C/Sc1ccccc1)c1ccc(Cl)cc1,0.4,61*,6.2*,.,-5,123
O=C(CP(=O)(c1ccccc1)c1ccccc1)Nc1nc2ccccc2s1,.,.,.,6,.,.
COc1ccc(-c2cc(O)cc(O)c2)cc1,0.6,37,3.8*,.,103,102
c1ccc(OCCSc2nnc3sc4ccccc4n23)cc1,0.2,80*,1.4,.,120,54
CC(=O)C1=C(O)C(=O)N(c2ccc(Br)cc2)C1c1ccccc1[N+](=O)[O-] (stereo unspecified),.,.,.,-2,.,.
O=C(Nc1ccccc1)Nc1ccc(Br)cc1F,0.9,6,1.8,-6,81,130*
SMILES,FLuc stim CS,FLuc inh counter,NF-kB neuron act,Pf gamet viab,APP 5'UTR act,STAT1 act
CC(=O)C1=C(c2ccccc2)NC(=O)NC1c1ccccc1OCC(=O)NCc1ccccc1 (stereo unspecified),1,-1,0.94,.,-4,97
CC(=O)c1sc(NC(=O)c2cccc(C)c2)nc1C,0.5,51*,5.5*,-4,124,131*
C(=N\Nc1ccccn1)/c1ccc(N2CCOCC2)cc1,0.3,74*,4.5*,-3,115,121
C/C(=N/NC(=O)c1ccncc1)c1c[nH]c2ccccc12,0.9,6,1,-15,-4,105
CC(=C/c1ccc(C(C)C)cc1)/C=N/NC(=O)CSc1ccccn1,1.1,-8,0.84,-19,51,149*
COc1ccc(NC(=O)COC(=O)[C@@H](NC(=O)c2c(F)cccc2F)C(C)C)cc1,1,1,1.3,-2,4,93
C/C(=N\NC(=O)c1ccc(NS(=O)(=O)c2cccs2)cc1)c1ccc(O)cc1O,.,.,.,5,.,.
O=C1/C(=C/c2ccc(N3CCCC3)cc2)NC(=S)N1C1CC1,0.9,6,0.89,.,35,116
COC(=O)CCCSc1nccn1-c1ccccc1,1.1,-6,6*,5,15,92
CC(C)(C)n1ncc2c(=O)n(CC(=O)c3ccccc3)cnc21,0.9,12,2.1,.,56,150*
Cc1nc(Cl)c(Cl)n1CCOc1ccccc1,.,.,.,-1,.,.
O=C(NCCc1ccccc1)c1cnc2sccn2c1=O,1,-1,2,.,74,136*
CCOc1c2ccc(C(=O)NCCc3ccc(C)cc3)cc2nn1CC,1,-3,1.1,.,21,100
CCOC(=O)CN1N=C(/C=C/c2ccc(C)cc2)CCC1=O,1,1,1.4,18,-10,108
NS(=O)(=O)c1ccc(NC(=O)/C=C/c2cccs2)cc1,.,.,.,-11,.,.
Cc1nc2cc(-c3ccc(Cl)cc3)nn2c(NCCN(C)C)c1C,1,4,1.8,-55,76,108
COc1ccccc1-c1ccc(SCc2ccccc2)nn1,0.7,25,1.9,-4,35,119
CCC(C(=O)Nc1ccc(S(=O)(=O)Nc2ncccn2)cc1)c1ccccc1 (stereo unspecified),.,.,.,23,.,.
CC(CN1CCN(C)CC1)OC(=O)c1cccc(F)c1 (stereo unspecified),.,.,.,-17,.,.
CCOc1ccc(/C=C/C(=O)c2ccccc2)cc1OC,0.7,28,0.96,4,144*,119
CC(C)c1ccc(NC(=S)NNC(=O)c2cccs2)cc1,0.9,14,2.7,17,81,144*
COC(=O)CNC(=O)C(Cc1ccccc1)NS(=O)(=O)c1ccc2c(c1)c(=O)n(C)c(=O)n2C (stereo unspecified),1,-3,1,-6,1,103
CC(C)c1ccc(NC(=O)NN2CCOCC2)cc1,0.7,28,1.7,15,86,146*
Oc1ccc(Cl)cc1CNc1cnc2ccccc2c1,.,.,.,-2,.,.
CC[C@H](C)Cc1cn([C@@H](CCCCNC(=O)OC(C)(C)C)C(=O)NCCCCCCCCCCC(=O)N2CCN(C(=O)OC(C)(C)C)CC2)nn1,.,.,.,10,.,.
SMILES,FLuc stim CS,FLuc inh counter,NF-kB neuron act,Pf gamet viab,APP 5'UTR act,STAT1 act
c1ccc(-c2nc3ccccc3o2)nc1,0.7,31,1.4,.,48,126
COc1ccccc1C(=O)Nc1nnc(-c2ccco2)s1,0.5,51*,3.2,5,145*,138*
O=C(Nc1ccc2nc(-c3ccco3)[nH]c2c1)c1ccco1,0.2,80*,0.92,7,16,108
Cc1cccc(NC(=O)CCN2CCCC(C)C2)c1 (stereo unspecified),.,.,.,5,.,.
C=CCNC(=O)c1ccc(-c2nc(-c3ccccc3)cs2)cc1,1,2,2.1,.,57,146*
Cc1ccc(O)c(NC(=O)c2noc3c2CCCCC3)c1,0.3,65*,9.8*,-36,212*,115
Cc1cc(C)nc(NC(=O)/C=C/c2cccs2)c1,0.6,41,1.6,.,46,116
CCCCOc1ccc(-c2nc(-c3cccnc3)no2)cc1,0.8,22,5.2*,-6,175*,128
